Experimental data of several laboratories.
Each line is one published result; the experiments were not run side by side.
Target: MAP kinase-activated protein kinase 2 (MAPKAPK2, Homo sapiens, UniProt P49137)

| test | conditions | remaining binding [%] | SMILES |
| --- | --- | --- | --- |
| binding, competition with immobilised ligand | 1 µM | 100 | O=C(Nc1c[nH]nc1C(=O)NC1CCNCC1)c1cc(F)cc(F)c1 |
| binding, competition with immobilised ligand | 1 µM | 98 | CNC(=O)[C@@H]1CC[C@@H](n2c(-c3ccc4cnccc4c3)nc3ccc(C(=O)NCc4cccc(C(N)=O)c4)cc32)C1 |
| cell-free assay, competition with immobilised ligand | 1 µM | 100 | CCCOc1ccc([C@H]2[C@H](C(=O)O)[C@@H](c3ccc4c(c3)OCO4)CN2CC(=O)Nc2c(CC)cccc2CC)cc1 |
| binding | 1 µM | 84 | CN(C)c1nccc(-c2cnc3ncccn23)n1 |
| binding, competition with immobilised ligand | 1 µM | 100 | CCN1CCN(Cc2ccc(C(=O)Nc3ccc(C)c(Oc4ccc5c(c4)CC(=O)N5)c3)cc2C(F)(F)F)CC1 |
| cell-free assay, competition with immobilised ligand | 0.1 µM | 100 | Cc1c[nH]c2nccc(Oc3c(F)cc(Nc4cc(Cl)nc(N)n4)cc3F)c12 |
| binding, competition with immobilised ligand | 0.5 µM | 89 | C[C@@H]1CN(c2ccc3ncc(-c4ccc5[nH]nc(C6CC6)c5c4)n3n2)C[C@H](C)O1 |
| cell-free assay, competition with immobilised ligand | 1 µM | 51 | O=C(O)c1cc(-c2ccc(C3CCNCC3)cc2)c2ccc(-c3ccc(C(F)(F)F)cc3)cc2c1 |
| binding, competition with immobilised ligand | 1 µM | 100 | C=CC(=O)N1CCC(C(=O)NCC(=O)N2CCN(c3nc(-c4cnc(N)nc4C(F)F)nc(N4CCOCC4)n3)CC2)CC1 |
| cell-free assay, competition with immobilised ligand | 1 µM | 90 | COc1cc(-c2cn(C3CCc4ccccc4N(CC(F)(F)F)C3=O)nn2)ccc1-n1ccc(C)n1 (stereo not drawn) |
| binding | 1 µM | 100 | Cc1cnn2ncc(-c3ccnc(N(C)C)n3)c2c1 |
| cell-free assay, competition with immobilised ligand | 1 µM | 81 | O=C(NS(=O)(=O)c1ccc(NCC2CCOCC2)c([N+](=O)[O-])c1)c1ccc(N2CCN(Cc3ccc(C(F)(F)F)cc3-c3ccc(Cl)cc3)CC2)cc1Oc1cnc2[nH]ccc2c1 |
| binding | 1 µM | 39 | N[C@H]1CCN(c2nccc(-c3cnn4ncccc34)n2)C1 |
| binding, competition with immobilised ligand | 10 µM | 82 | N#Cc1ccccc1CSc1nnc2c(n1)[nH]c1ccccc12 |
| binding, competition with immobilised ligand | 1 µM | 100 | O=C(c1ccc(Nc2nccc(-c3cc4ccccc4s3)n2)cc1)N1CCC(N2CCCC2)CC1 |
| binding | 1 µM | 100 | CN(C)c1ncc(F)c(-c2cnn3ncccc23)n1 |
| binding, competition with immobilised ligand | 1 µM | 100 | O=C(c1ccc(Nc2ncc(Cl)c(-c3ccc(Cl)s3)n2)cc1)N1CCC(N2CCCC2)CC1 |
| binding | 1 µM | 100 | CN(C)c1nccc(-c2cnn3ncccc23)n1 |
| cell-free assay, competition with immobilised ligand | 1 µM | 100 | CNC(=O)Nc1ccc2c(c1)[C@@]1(CC2)OC(=O)N(CC(=O)N(Cc2ccc(F)cc2)[C@@H](C)C(F)(F)F)C1=O |
| binding | 1 µM | 100 | CN(CCCC(F)(F)F)c1nccc(-c2cnn3ncccc23)n1 |
| cell-free assay, competition with immobilised ligand | 1 µM | 80 | CNCc1ccccc1-c1csc([C@H](C)Nc2nc(C)nc3cc(OC)c(OC)cc23)c1 |
| binding, competition with immobilised ligand | 1 µM | 100 | O=C(c1ccc(Nc2ncc(Cl)c(-c3cc4ccccc4s3)n2)cc1)N1CCC(N2CCCC2)CC1 |
| binding, competition with immobilised ligand | 10 µM | 100 | c1cncc(-c2cccc(Nc3nccc(NC4CCCCC4)n3)c2)c1 |
| binding, competition with immobilised ligand | 1 µM | 100 | COc1cnc(Nc2cccc(S(N)(=O)=O)c2)nc1N1CCN(c2ccccc2)CC1 |
